Tested on: MS2 coat protein
Experiment: apparent Kd, MS2 coat protein; higher = weaker binding; RNA-MaP array; FMN 200 µM where present
Summary of the method: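 The apparent Kd comes from binding curves fitted cluster by cluster, filtered, and summarised as a median. Those curves followed SNAP-549-labelled MS2 coat protein from 0.7 or 1.5 nM, doubling to 3 µM, on Illumina sequencing-chip clusters where stalled E. coli RNA polymerase had transcribed the designs, without and then with constant ligand. The buffer was 100 mM Tris-HCl pH 7.5, 80 mM KCl, 4 mM MgCl2, BSA, DTT, yeast tRNA and Tween-20, and green signal was normalised to red-channel RNA signal and control-cluster median Fmax.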

[1] = designed as: ON switch for flavin mononucleotide, no ligand
[2] = ligand present: flavin mononucleotide, designed as: ON switch for flavin mononucleotide
[3] = designed as: OFF switch for flavin mononucleotide, no ligand
[4] = ligand present: flavin mononucleotide, designed as: OFF switch for flavin mononucleotide

Sequence | apparent Kd [1] | apparent Kd [2] | apparent Kd [3] | apparent Kd [4]
AAAAAAAAAGUCGAGGAUAUCCACAUGGCUACAUGAGGAUCACCCAUGUGAAGAAAAGCACAUGAGGAGAAGGCGACAAAAAAAAA | 28.1 nM | 13.7 nM | – | –
AAAAAAAAUGUGUAGGAUAUCAGUAAAAAUACAUGAGGAUCACCCAUGUUCAAAAAAAAAAAAACUGAGAAGGACACGGGAAGUCC | 48.5 nM | 30.3 nM | – | –
AAAAAACAUGAGGAUCACCCAUGUAAAAAAAUGGGAGGAUAUACAAAAACGAAAGUCAAAGUAGAAGGCCUGAAAA | 119 nM | 25.6 nM | – | –
AAAAAACAUGAGGAUCACCCAUGUAAGGAUAUCGUGCAGAAAAAAAAAAAAAACUGCACGAGAAGGUACUUGGA | – | – | 81 nM | 143 nM
AAAAAACAUGAGGAUCACCCAUGUCAGGAUAUCGUAAAAAAAAAAAAAAAAAAAAAUGCGAGAAGGGACUGGAA | – | – | 87.4 nM | 125 nM
AAAAAACAUGAGGAUCACCCAUGUCUUCGGACGUGAGGAUAUGUACAGACUUCGGUCUGUACAGAAGGCACGUCAA | 31.3 nM | 19.2 nM | – | –
AAAAAACAUGAGGAUCACCCAUGUGAAAAUAUGGGAGGAUAUACAAACACGAAAGUGAAAGUAGAAGGCCUAAAAA | 97 nM | 25.6 nM | – | –
AAAAAACAUGAGGAUCACCCAUGUGAGGAUAUCGAAAAGUUAAAGAAAAAGACGAAAAUGAGAAGGCGCAAAAA | – | – | 47.3 nM | 46.7 nM
AAAAAACAUGAGGAUCACCCAUGUGAGGAUAUGACGUAAAUAAAGAAAGAAGAAAUCGUCAGAAGGCACACCUA | – | – | 52.7 nM | 79.3 nM
AAAAAACAUGAGGAUCACCCAUGUGAGGAUAUGGAAAAAAAAAAAAAAAAAAAAAAAACCAGAAGGCACAAAAA | – | – | 92.6 nM | 60 nM
AAAAACAUAGGAUAUACAUGAGGAUCACCCAUGUUAAAAUAAAGAAAGGGAGAAAUAAGUAGAAGGAUGAAAAA | – | – | 37.7 nM | 40.2 nM
AAAAACUGAGGAUAUACGAAAAAAAAAAAAAAAAAAAAAAAACAUGAGGAUCACCCAUGUAGAAGGCAGAAAAA | – | – | 50.4 nM | 38 nM
AAAAAGCGAGGAUAUACAUAGCUAAGACGUGUGAGCGAAAAACAUGAGGAUCACCCAUGUAGAAGGCGCAAAAA | – | – | 18 nM | 17.9 nM
AAAAAGUCAGGAUAUGCUUAUAAUAAGAAAAUUAGAGAUAUGCAGAAGGGACAUGAGGAUCACCCAUGUAAAAA | – | – | 35.3 nM | 37.8 nM
AAAAAGUCAGGAUAUGUCAAAAGUCACAAAAGUGACAAAAGACAGAAGGGACAUGAGGAUCACCCAUGUAAAAA | – | – | 29 nM | 46.4 nM
AAAAAGUGAGGAUAUACAUGAGGAUCACCCAUGUGAAAGUCGAAAAAAAAGACAAAAAGUAGAAGGCACAAAAA | – | – | 30.7 nM | 32.7 nM
AAAAAGUGAGGAUAUACGCUGUGGAGUAGACACAACCAGUCGUAGAAGGCACAUGAGGAUCACCCAUGUUCAAA | – | – | 27.2 nM | 30.1 nM
AAAACAUGAGGAUCACCCAUGUAAAGAACGGUUAAUAAAUGUGAGGAUAUACUAAAAUUUACGUAGUAGAAGGCACUGGGUACA | 20.8 nM | 25.1 nM | – | –
AAAACAUGAGGAUCACCCAUGUAAAUAUCGGUUAAUUGUUGUGAGGAUAUACUAAAUUUUAAGAAGUAGAAGGCACUGGGUACA | – | 23.9 nM | – | –

Sequence | apparent Kd [1] | apparent Kd [2] | apparent Kd [3] | apparent Kd [4]
AAAAGACAUGAGGAUCACCCAUGUAAAGACAUAGGAGGAUAUGUCUUGAAAAAAGACUUGACAGAAGGCCUUUGUC | 23.8 nM | 20.8 nM | – | –
AAAAGACAUGAGGAUCACCCAUGUCAAGACAUGGGAGGAUAUGCAUGGAAAACAUGCUGUGCAGAAGGCUCAUGUC | 32.6 nM | 22.4 nM | – | –
AAAAGACAUGAGGAUCACCCAUGUCUUCGGACAUGAGGAUAUGUACAGACUUCGGUCUGUACAGAAGGCAUGUAAA | 42.9 nM | 17 nM | – | –
AAAAGAUGAGGAUAUAUAUGGAAUCCAAGGCAUGUGCUCUCACAUGAGGAUCACCCAUGUAGAAGGCAUCUGCC | – | – | 10.1 nM | 13 nM
AAAAGCAAAGGAUAUACAUGAGGAUCACCCAUGUAAAAAAGAAAAGAGUAUAUGGCAUGUAGAAGGUUGCGUGG | – | – | 34.5 nM | 49.8 nM
AAAAGGUCAGGAUAUCGGCGCGGUUGGGAGGCAGGUCCGCGCGAGAAGGGACAUGAGGAUCACCCAUGUUAAAA | – | – | 29.2 nM | 32.4 nM
AAAAGGUCAGGAUAUGCCCUCCUGGUGGAAAAGCCUGGUGGGCAGAAGGGACAUGAGGAUCACCCAUGUAAAAA | – | – | 60.8 nM | 81.8 nM
AAAAUACAUGAGGAUCACCCAUGUGAAAAUAUGGGAGGAUAUACCGAAAAAAAAAAAAAGGUAGAAGGCCCAAAAA | 22.5 nM | 32.5 nM | – | –
AAAAUACAUGAGGAUCACCCAUGUUAGGAUAUCCAAGGUCUAACCCUCAGGGUUAGACGGAGAAGGGAUGUGGU | – | – | 60.8 nM | 61.6 nM
AAAAUGUCAGGAUAUGCGAAGGCGUCUGAUAGACGAGGCUAGCAGAAGGGACAUGAGGAUCACCCAUGUAAAAA | – | – | 52.6 nM | 152 nM
AAAAUGUCAGGAUAUUGUUAGUUUAGUUGUUUGUAUUAGUUCGAGAAGGGACAUGAGGAUCACCCAUGUUGAAA | – | – | 33.8 nM | 33 nM
AAAAUGUGAGGAUAUCACGGAGCUCCGCGUGACGGAGCUCCUGAGAAGGCACAUGAGGAUCACCCAUGUCCUGU | – | – | 51.3 nM | 316 nM
AAAAUGUGAGGAUAUCCGAAGGCGUCUGAUAGACGAGGCUAGGAGAAGGCACAUGAGGAUCACCCAUGUAAAAA | – | – | 46.6 nM | 95.1 nM
AAACAAGAAGGAUAUACAUUAUCGGAUCUUCCGGCAAUGCCACAUGAGGAUCACCCAUGUAGAAGGUCUAAAUU | – | – | 12.3 nM | 18.9 nM
AAACACAAACAUGAGGAUCACCCAUGUUAUGAAAAUAUUGGGAGAAGGGCGAUUGCAAAGCAAUCGCAGGAUAUUCGUAUUGUG | 34.4 nM | 12.2 nM | – | –
AAACACGGACAUGAGGAUCACCCAUGUGGCGAAAGCCUUGGGAGAAGGCCGUAUGCAAAGCAUACGGAGGAUAUUCAUACCGUG | 1410 nM | 67.9 nM | – | –
AAACAGCGAGAUAAUAAUGAUUACAUGAGGAUCACCCAUGUAUAGGAUAUCGUCAGGAAUACUGACGAGAAGGAUACAACGCUG | – | – | 16 nM | 26.5 nM
AAACAUGUCCGAGGAUAUCUGAGAACAUUUUCAAGAGAAGGCGGACAUGAGGAUCACCCAUGUCUCUCCUCAUCAACUCCAAAU | – | – | 6.37 nM | 17.3 nM
AAACAUGUCCGAGGAUAUCUGAGAUCAUUUUCAAGAGAAGGCGGACAUGAGGAUCACCCAUGUCUCUCCUCAUCAACUCCAAAG | – | – | 7.22 nM | 35.6 nM

Sequence | apparent Kd [1] | apparent Kd [2] | apparent Kd [3] | apparent Kd [4]
AAACAUGUCCGAGGAUAUCUGGAAACACUUUCAAGAGAAGGCGGACAUGAGGAUCACCCAUGUCUCUCCUCAUCAAAUCCAAGU | – | – | 6.53 nM | 30.2 nM
AAACCCUGAGGAUAUACAUAACAACAAAGCCUCACGUGCCAACAUGAGGAUCACCCAUGUAGAAGGCAGGCCAA | – | – | 12.8 nM | 41.7 nM
AAACCGUGUGGAGGAUAUGCAGUUGAGGUAAGGCGGCAGCUCUAUACGACAGCAGAAGGCCACAUGAGGAUCACCCAUGUAGGU | – | – | 122 nM | 53.2 nM
AAACGGGCAGGAUAUGCGUACUCACGGGAAAACUGAAUGGUACAUGAGGAUCACCCAUGUAGAAGGGCUUAAAA | – | – | 53.5 nM | 46.1 nM
AAACUGCAGAAGAUAAUAAUGAAUACAUGAGGAUCACCCAUGUAGGAUAUCGUCAGGAAUACUGACGAGAAGGACAUACUGCAG | – | – | 14.3 nM | 15.6 nM
AAAGCAACAUGAGGAUCACCCAUGUAGGAUAUCGCUAUUGUAAUCAUGAAACAUGAUUACAAUAGCGAGAAGGACAUAUGCUUU | – | – | 6.77 nM | 9.48 nM
AAAGCACGAGGAUAUACAUGAGGAUCACCCAUGUAUAAAAAAAAAAAAAAAUCCUCAUGUAGAAGGCGUGCAAA | – | – | 53.6 nM | 41 nM
AAAUAAAGCAGUGUAUUAAGAUAACAUGAGGAUCACCCAUGUAGAAGGCUCGAGCAAAAUGCUCGAGAGGAUAUACAACACUGC | – | – | 5.04 nM | 9.55 nM
AAAUAAAGUACCUAGAUAUCCUCACAUGAGGAUCACCCAUGUCAGGAUAUUUGUCCUAAAAGGACAGAGAAGGGACAAGGUAUA | – | – | 5.52 nM | 9.72 nM
AAAUAACAUGAGGAUCACCCAUGUGCUGGAUAUGCAGGAUAUGGGCGGCGGGAGCGCGGCCCAGAAGGGCAGCUCC | 100 nM | 113 nM | – | –
AAAUAAGUUGCAGGAUAUUAUUUAUAAUAUAUAUAAGAAGGGCAACAAACCUCACAUGAGGAUCACCCAUGUACCCAUGCAUCU | – | – | 109 nM | 44.8 nM
AAAUACAGAGGAUAUGUACGAAUUGACAUGAGGAUCACCCAUGUGACUUCGUGCACUUUGACAGAAGGCUGGGAAU | – | – | 16.8 nM | 32.7 nM
AAAUAGUUAGGAUAUACAUGAGGAUCACCCAUGUGGACUGAUGGCGCUUGAUUCAGUGGUAGAAGGGACUCAAA | – | – | 45.9 nM | 69.2 nM
AAAUCAGUAGGAUAUACGAUUUUAUACUAGAUAGAGGAACCACAUGAGGAUCACCCAUGUAGAAGGACUAGAUA | – | – | 14.6 nM | 14.9 nM
AAAUCCUACGAAGGAUAUACAAACAUGAGGAUCACCCAUGUGUCUUUCGUGUAACUGGAAUUCGGGUAGAAGGUCGUAGACAUA | – | – | 17 nM | 22.6 nM
AAAUCGAGGUAACUCGCUAUCACACCAGAAGGGACGGAGGCACAUGAGGAUCACCCAUGUCCUAGUCAGGAUAUGGGUGAGUGG | 25.6 nM | 4.96 nM | – | –
AAAUCGUCAGGAUAUGCAUGUAAUUGUUACAUUUCUCCGUUGCAGAAGGGACAUGAGGAUCACCCAUGUAAGUC | – | – | 31.2 nM | 29.2 nM
AAAUGGAACUAAGGAUAUCUGUAUUUUGUUGAAACAUGAGGAUCACCCAUGUUCAUGAAAUUAUAGGAGAAGGUAGAUCCAUAA | 4.51 nM | 4.6 nM | – | –
AAAUUCAGAGGAUAUGCGCAUAGAUAAGACUUUGUUUCUUAACAUGAGGAUCACCCAUGUAGAAGGCUGUAAAA | – | – | 19.4 nM | 19.8 nM

From the EternaBench riboswitch data
